Tcruzi prolif: inhibitors of T. cruzi proliferation. T. cruzi beta-gal in NIH3T3, GalScreen luminescence, 90 h. inhibition, % at 8.34 µM. actives 5.9% (n = 77,000). AID 624255;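 active means mean inhibition above about 93%, with at least 55% of replicates each passing it, limit read from the data, passing the limit was not always enough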
IDH1 mut inh: inhibitors of human IDH1 R132H | IDH1 R132H reductase, diaphorase/resazurin fluorescence, 60 min | inhibition, % at 10 µM | actives 0.18% (n = 70,000); in the data active means inhibition above about 34%;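 further: 0% = DMSO and 100% = no enzyme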
Pf Dd2 inh: blocks growth of Plasmodium falciparum Dd2 parasites; P. falciparum Dd2 growth, SYBR Green, 72 h; stronger effect = lower value; activity change, % at 10 µM; actives 2.3% (n = 94,000); AID 1159554; in the data active means activity change below about -80%
GASC1 inh: blocks human GASC-1 (KDM4C) demethylase activity; GST-KDM4C 2-372, H3K9me3 peptide, LANCE TR-FRET; inhibition, % at 12.5 µM; Q9H3R0; actives 0.15% (n = 96,000);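 active means mean replicate inhibition above about 25%, with at least 55% of replicates also reaching it, limit read from the data, passing the limit was not always enough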
Target sequence (Q9H3R0 2-372 limits assumed): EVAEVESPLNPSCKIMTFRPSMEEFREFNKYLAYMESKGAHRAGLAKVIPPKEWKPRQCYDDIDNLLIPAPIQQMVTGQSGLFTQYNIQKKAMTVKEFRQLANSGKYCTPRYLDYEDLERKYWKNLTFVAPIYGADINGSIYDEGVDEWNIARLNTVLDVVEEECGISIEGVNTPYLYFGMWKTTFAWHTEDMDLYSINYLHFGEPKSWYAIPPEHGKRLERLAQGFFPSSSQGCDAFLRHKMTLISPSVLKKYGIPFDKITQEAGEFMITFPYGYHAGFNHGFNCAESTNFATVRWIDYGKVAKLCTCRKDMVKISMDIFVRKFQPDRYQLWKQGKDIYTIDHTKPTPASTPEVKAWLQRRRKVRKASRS
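System: N-terminal GST-fused human GASC-1 (KDM4C) fragment, residues 2-372; amount: enzyme final amount 10 nM; incubation: reaction 30 min RT, detection step 1 h RT; medium: HEPES buffer, pH 7.5, plus ascorbate; technique: LANCE TR-FRET, Eu antibody, ULight-streptavidin, EDTA, ex 340 nm, em 618/671 nm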
An asterisk follows results filed as active. A selection: hits, their analogues and other compounds. The true share with any hit is near 5.8%.

For COc1ccc(S(=O)(=O)N(C)CC(N)=O)cc1Cl the results were IDH1 mut inh 0.
C[C@@H]1CCCCO[C@H](CN(C)S(=O)(=O)c2ccc(F)cc2)[C@H](C)CN([C@@H](C)CO)C(=O)c2cc(NC(=O)Nc3ccc(C(F)(F)F)cc3)ccc2O1 was read as Tcruzi prolif 91, IDH1 mut inh 3, Pf Dd2 inh -86* and GASC1 inh 0.
CC(C(=O)Nc1cccc(Br)c1)N(c1ccc(Cl)cc1)S(C)(=O)=O (centres undefined) was read as IDH1 mut inh 0.
Screening COc1ccccc1S(=O)(=O)N(C)C[C@@H]1OCc2ccccc2-c2c(n(C)c3ccccc23)C(=O)N([C@@H](C)CO)C[C@@H]1C returned Tcruzi prolif 41, IDH1 mut inh -1, Pf Dd2 inh -93* and GASC1 inh 0.
CCCC#Cc1ccc2c(c1)O[C@@H](CN(C)C(=O)c1ccncc1)[C@H](C)CN([C@@H](C)CO)S2(=O)=O was read as Tcruzi prolif 87, IDH1 mut inh 0, Pf Dd2 inh 23 and GASC1 inh 1.
For COc1ccc(NC(=O)Nc2ccc3c(c2)C(=O)N([C@H](C)CO)C[C@@H](C)[C@H](CN(C)S(=O)(=O)c2c(C)noc2C)OCCCC[C@@H](C)O3)cc1 the results were Tcruzi prolif 80, Pf Dd2 inh -81* and GASC1 inh 0.
C[C@@H]1CCCCO[C@H](CN(C)C(=O)Nc2ccc(C(F)(F)F)cc2)[C@H](C)CN([C@H](C)CO)C(=O)c2cc(NC(=O)Nc3ccc(F)cc3)ccc2O1 was read as Tcruzi prolif 117*, IDH1 mut inh 1, Pf Dd2 inh -81* and GASC1 inh 1.
Screening C[C@@H]1CN([C@H](C)CO)C(=O)c2cccc(NC(=O)NC3CCCCC3)c2O[C@@H]1CN(C)Cc1ccc(C(=O)Nc2ccccc2N)cc1 returned Tcruzi prolif 77, Pf Dd2 inh -84* and GASC1 inh 0.
For COc1ccccc1-c1ccc2c(c1)O[C@H](CN(C)S(=O)(=O)c1ccc(F)cc1)[C@@H](C)CN([C@H](C)CO)S2(=O)=O the results were Tcruzi prolif 92, IDH1 mut inh 1, Pf Dd2 inh -56 and GASC1 inh 1.
Screening CC(C)Oc1ccccc1-c1nc(SCC(N)=O)n[nH]1 returned IDH1 mut inh 0.
Screening COc1ccc(C#Cc2ccc3c(c2)O[C@@H](CN(C)S(=O)(=O)c2ccccc2F)[C@@H](C)CN([C@H](C)CO)S3(=O)=O)cc1 returned IDH1 mut inh 0, Pf Dd2 inh -88* and GASC1 inh -3.
`COc1cccc(-c2cn(CC[C@@H]3CC[C@H](NC(=O)CC4CC4)[C@@H](CO)O3)nn2)c1` gave Tcruzi prolif 4, IDH1 mut inh 7, Pf Dd2 inh 5 and GASC1 inh 55*.
Screening Cc1c(NC(=S)NCCc2c[nH]c3ccccc23)c(=O)n(-c2ccccc2)n1C returned IDH1 mut inh 1.
Screening C[C@H]1CN([C@@H](C)CO)C(=O)c2ccccc2-c2ccccc2CO[C@@H]1CN(C)Cc1ccc(C(F)(F)F)cc1 returned Pf Dd2 inh -26 and GASC1 inh -1.
For C[C@@H]1CN([C@H](C)CO)C(=O)c2cc(NC(=O)c3ccncc3)ccc2O[C@@H](C)CCCCO[C@@H]1CN(C)C(=O)Nc1cccc2ccccc12 the results were IDH1 mut inh 2, Pf Dd2 inh -90* and GASC1 inh 0.
`C[C@H]1CN([C@@H](C)CO)C(=O)c2cccc(NS(C)(=O)=O)c2O[C@@H]1CN(C)Cc1ccc(-c2ccccc2)cc1` gave Tcruzi prolif 55, Pf Dd2 inh -84* and GASC1 inh 0.
Cc1ccccc1S(=O)(=O)N1CCCCN2[C@H](C1)[C@@H](c1ccc(C#CCN(C)C)cc1)[C@@H]2CO was read as Tcruzi prolif 38, Pf Dd2 inh 2 and GASC1 inh 0.
Screening CC(=O)NCCc1c(C(=O)O)[nH]c2ccc(C(C)=O)cc12 returned IDH1 mut inh 0.
Screening CCCc1cc(=O)[nH]c(SCC(=O)Nc2cc(C)cc(C)c2)n1 returned IDH1 mut inh 1.
C[C@@H]1CCCCO[C@@H](CN(C)C)[C@H](C)CN([C@H](C)CO)C(=O)c2cc(NC(=O)CCCCCC(=O)Nc3ccccc3N)ccc2O1 was read as Tcruzi prolif 73, Pf Dd2 inh 43 and GASC1 inh 0.
CCCNC(=O)N1CCC2(CC1)CN(Cc1ccc(F)cc1)[C@@H](CO)c1[nH]c3cc(OC)ccc3c12 was read as Pf Dd2 inh -88* and GASC1 inh -2.
Screening COc1cccc(S(=O)(=O)Nc2ccc3c(c2)[C@H]2C[C@@H](CC(=O)NC4CCCCC4)O[C@H](CO)[C@H]2O3)c1 returned Tcruzi prolif 15, IDH1 mut inh inconclusive and Pf Dd2 inh -18.
CC1(C)CC(n2c(SCC(=O)c3ccc(Cl)cc3)nc3ccccc3c2=O)CCO1 (centres undefined) was read as IDH1 mut inh 0.
Screening c1ccc(CNc2ncnc3scc(C4COc5ccccc5O4)c23)cc1 (centres undefined) returned IDH1 mut inh -1.
CC(=O)N(Cc1ccc(C(C)C)cc1)c1ccc2oc(-c3ccccc3)nc2c1 was read as IDH1 mut inh 0.
For COc1ccc2c3c(n(C)c2c1)[C@H](CO)N(CC1CC1)CC31CCN(Cc2ccc(F)cc2)CC1 the results were Pf Dd2 inh -85* and GASC1 inh 0.
C[C@H](CO)N1C[C@H](C)[C@H](CN(C)Cc2ccc(C(F)(F)F)cc2)OCc2ccccc2-c2ccccc2C1=O was read as Pf Dd2 inh -84* and GASC1 inh 0.
Screening COc1ccc(S(=O)(=O)Nc2ccc3c(c2)CC(=O)N([C@H](C)CO)C[C@H](C)[C@@H](CN(C)Cc2ccc(C(=O)Nc4ccccc4N)cc2)O3)cc1 returned Tcruzi prolif 49, IDH1 mut inh 0, Pf Dd2 inh -85* and GASC1 inh -5.
For CC1(C)Cc2c(sc3c2c(=O)n(-c2cccc(Cl)c2)c2nnc(SCC(=O)Nc4cccc(Cl)c4)n32)CO1 the results were IDH1 mut inh 0.
Screening CC(C)(C)S(=O)N1Cc2cc(C(=O)NCc3ccc4c(c3)OCO4)nc(-c3cccc(-c4cc5ccccc5o4)c3)c2[C@H]1CCO (some centres undefined) returned Pf Dd2 inh -93* and GASC1 inh -2.
For N#Cc1ccc(-c2ccc3c(c2)[C@H]2[C@H](CCN2S(=O)(=O)c2cccc(F)c2)[C@H](CO)N3)cc1 the results were Tcruzi prolif 13, Pf Dd2 inh -9 and GASC1 inh -2.
For C[C@H](CO)N1C[C@H](C)[C@@H](CN(C)Cc2ccc(-c3ccccc3)cc2)Oc2ccc(NC(=O)Nc3ccc(F)cc3)cc2C1=O the results were Tcruzi prolif 11, IDH1 mut inh 0, Pf Dd2 inh 18 and GASC1 inh 1.
`C[C@H]1CN([C@@H](C)CO)C(=O)c2cc(C#Cc3ccccc3F)cnc2O[C@@H]1CN(C)C(=O)C1CCCCC1` gave IDH1 mut inh -3, Pf Dd2 inh -85* and GASC1 inh -1.
For N#C[C@@H]1[C@H](c2ccccc2-c2cccc(F)c2)[C@H](CO)N1C(=O)C1CCCC1 the results were Pf Dd2 inh -95* and GASC1 inh -1.
Screening Cc1ccc(-c2ccc([C@@H]3[C@H]4CN(C(=O)Nc5cccc(F)c5)CC(=O)N4[C@H]3CO)cc2)cc1 returned Pf Dd2 inh -13 and GASC1 inh -2.
